In BindingDB's records for doi:10.1021/jm501455s (Istituto Italiano Di Tecnologia, 2014):

Target: T1, N-acylethanolamine-hydrolyzing acid amidase (Rattus norvegicus, UniProt Q5KTC7)
T1 sequence (Q5KTC7 whole entry): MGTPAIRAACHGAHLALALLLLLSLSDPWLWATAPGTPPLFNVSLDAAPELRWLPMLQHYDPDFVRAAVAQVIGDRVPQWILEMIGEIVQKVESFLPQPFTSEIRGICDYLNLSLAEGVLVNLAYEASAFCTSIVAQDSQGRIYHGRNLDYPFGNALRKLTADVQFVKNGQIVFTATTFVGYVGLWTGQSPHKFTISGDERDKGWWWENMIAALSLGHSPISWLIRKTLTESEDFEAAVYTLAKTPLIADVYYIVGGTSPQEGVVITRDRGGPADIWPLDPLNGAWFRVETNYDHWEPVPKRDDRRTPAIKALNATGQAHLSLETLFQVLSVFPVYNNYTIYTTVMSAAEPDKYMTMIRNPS
Test: Inhibition of NAAA in Sprague-Dawley rat lung assessed as inhibition of hydrolysis of 10-cis-heptadecenoylethanolamide by UPLC/MS method
Summary of the method: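 Native NAAA enzyme prepared from rat lungs, not a recombinant construct. The substrate, 10-cis-heptadecenoylethanolamide, is an unnatural fatty acid ethanolamide. Inhibition of its hydrolysis was measured, and the median inhibitory concentration (IC50) was reported.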

SMILES | IC50
C[C@@H]1OC(=O)[C@@H]1NC(=O)OCC#Cc1ccccc1 | 15 nM
Cc1ccc(-c2ccc(COC(=O)N[C@H]3C(=O)O[C@H]3C)cc2)cc1 | 24 nM
C[C@@H]1OC(=O)[C@@H]1NC(=O)OCc1ccc(-c2ccc(C(F)(F)F)cc2)cc1 [US9353075, 44] | 28 nM
